# *1 amine or outer side, *2 acyl side, *3 side chain or, on linkers, in order; H or OH if unused. Where a SMILES comes first, the peptide text is derived from it. Bridges are numbered along the chain shown (N, C = ends). [ ]: non-standard residue; d: D form. The star is where a group is joined. 6FAM = O=C1OC2(c3ccc(O)cc3Oc3cc(O)ccc32)c2cc(C(=O)*)ccc21; X1 = O=C([C@@H](O)CS[*:2])[*:1]; Orn = NCCC[C@H](N)C(=O)O; Mpa = O=C(O)CCS
# What was measured:
# [1] = molecular target: T1, Vasopressin V1b receptor (Homo sapiens, UniProt P47901); test: Binding affinity towards human Vasopressin V1b receptor
# T1 sequence (P47901 whole entry): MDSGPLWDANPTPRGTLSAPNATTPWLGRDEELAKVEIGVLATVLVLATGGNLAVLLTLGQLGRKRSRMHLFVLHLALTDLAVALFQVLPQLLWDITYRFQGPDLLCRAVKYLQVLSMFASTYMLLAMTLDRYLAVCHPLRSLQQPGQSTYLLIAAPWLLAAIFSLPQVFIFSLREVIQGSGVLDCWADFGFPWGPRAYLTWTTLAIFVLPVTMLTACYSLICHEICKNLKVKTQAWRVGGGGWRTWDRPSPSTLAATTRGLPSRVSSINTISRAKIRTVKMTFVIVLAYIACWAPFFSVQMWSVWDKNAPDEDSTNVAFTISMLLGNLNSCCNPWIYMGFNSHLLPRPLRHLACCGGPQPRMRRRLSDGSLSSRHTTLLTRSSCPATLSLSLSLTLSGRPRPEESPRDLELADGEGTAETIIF
# How it was run: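 Competition binding on membranes from CHO cells stably expressing one human receptor, butyrate-treated (5 mM, overnight). Radioligands: OT, 200-250 pM [125I]OTA or 120-180 pM [125I]HO-LVA; V1a, 40-60 pM [125I]HO-LVA; V1b, 1-3 nM [3H]AVP. Competitor 1 pM-1 µM; nonspecific with 1 µM unlabeled ligand; 1 h, 30 °C. Ki by nonlinear least-squares, ≥3 experiments in triplicate.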
# [2] = molecular target: Vasopressin V1a receptor (Homo sapiens, UniProt P37288); test: Binding affinity for human Vasopressin V1a receptor
# Vasopressin V1a receptor, sequence (P37288 whole entry): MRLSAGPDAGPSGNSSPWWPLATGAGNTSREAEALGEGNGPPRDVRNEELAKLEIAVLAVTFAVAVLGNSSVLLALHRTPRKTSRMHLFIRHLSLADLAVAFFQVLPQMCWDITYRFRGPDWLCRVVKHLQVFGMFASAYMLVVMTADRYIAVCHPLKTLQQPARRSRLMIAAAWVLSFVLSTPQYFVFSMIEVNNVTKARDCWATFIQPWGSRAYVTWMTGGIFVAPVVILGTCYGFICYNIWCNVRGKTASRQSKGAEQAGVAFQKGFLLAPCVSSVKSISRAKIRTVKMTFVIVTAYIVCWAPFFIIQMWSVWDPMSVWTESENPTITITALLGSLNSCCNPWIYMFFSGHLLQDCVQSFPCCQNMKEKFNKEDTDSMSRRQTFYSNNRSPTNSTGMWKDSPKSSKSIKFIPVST
# [3] = molecular target: Vasopressin V2 receptor (Homo sapiens, UniProt P30518); test: Binding affinity towards human Vasopressin V2 receptor
# Vasopressin V2 receptor, sequence (P30518 whole entry): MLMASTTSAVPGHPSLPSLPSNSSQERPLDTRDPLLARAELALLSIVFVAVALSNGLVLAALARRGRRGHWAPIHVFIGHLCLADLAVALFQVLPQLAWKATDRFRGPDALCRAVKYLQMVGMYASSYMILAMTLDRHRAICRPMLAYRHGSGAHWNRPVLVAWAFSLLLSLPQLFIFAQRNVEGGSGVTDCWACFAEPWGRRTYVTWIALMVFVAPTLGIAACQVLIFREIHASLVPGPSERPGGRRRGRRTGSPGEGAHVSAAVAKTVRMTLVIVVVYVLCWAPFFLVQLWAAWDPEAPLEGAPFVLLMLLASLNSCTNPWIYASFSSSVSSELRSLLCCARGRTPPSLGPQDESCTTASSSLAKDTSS
# How it was run: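 Human V2 receptor stably expressed in CHO cells, butyrate-treated (5 mM, overnight); membranes at 5-10 µg protein/assay competed against 1-3 nM [3H]AVP. Fluorescent ligand ranged 1 pM-1 µM; nonspecific binding defined with 1 µM unlabeled ligand. Incubation 1 h at 30 °C. Ki from nonlinear least-squares fit of two independent experiments, each run in triplicate.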
# [4] = molecular target: T2, Oxytocin receptor (Homo sapiens, UniProt P30559); test: Binding affinity for human oxytocin receptor
# T2 sequence (P30559 whole entry): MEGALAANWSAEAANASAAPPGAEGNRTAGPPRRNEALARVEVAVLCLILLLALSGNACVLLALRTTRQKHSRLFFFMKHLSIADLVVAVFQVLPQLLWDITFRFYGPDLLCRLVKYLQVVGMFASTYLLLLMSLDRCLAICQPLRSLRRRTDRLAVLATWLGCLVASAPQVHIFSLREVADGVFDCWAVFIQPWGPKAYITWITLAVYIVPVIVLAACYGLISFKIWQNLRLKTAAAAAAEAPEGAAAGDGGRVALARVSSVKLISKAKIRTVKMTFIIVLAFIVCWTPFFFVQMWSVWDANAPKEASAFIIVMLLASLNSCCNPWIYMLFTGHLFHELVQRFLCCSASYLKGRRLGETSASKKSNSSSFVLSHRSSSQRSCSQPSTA
SMILES,Ki [1] [nM],Ki [2] [nM],Ki [3] [nM],Ki [4] [nM]
CC[C@H](C)[C@@H]1NC(=O)[C@H](Cc2ccc(O)cc2)NC(=O)CCSSC[C@@H](C(=O)N2CCC[C@H]2C(=O)N[C@@H](CCCNC(=O)c2ccc3c(c2)C2(OC3=O)c3ccc(O)cc3Oc3cc(O)ccc32)C(=O)NCC(N)=O)NC(=O)[C@H](CC(N)=O)NC(=O)[C@H]([C@@H](C)O)NC1=O ([Mpa]YITNCP[Orn](6FAM)G-NH2; disulfide 1-6),282,30,> 10000,0.4
CC[C@H](C)[C@@H]1NC(=O)[C@H](Cc2ccc(O)cc2)NC(=O)[C@@H](O)CSSC[C@@H](C(=O)N2CCC[C@H]2C(=O)N[C@@H](CCCNC(=O)c2ccc3c(c2)C2(OC3=O)c3ccc(O)cc3Oc3cc(O)ccc32)C(=O)NCC(N)=O)NC(=O)[C@H](CC(N)=O)NC(=O)[C@H]([C@@H](C)O)NC1=O (YITNCP[Orn](6FAM)G-NH2; linker N-5 via X1),87,11.8,> 1000,0.17
CC[C@H](C)[C@@H]1NC(=O)[C@H](Cc2ccc(O)cc2)NC(=O)CCSSC[C@@H](C(=O)N2CCC[C@H]2C(=O)N[C@@H](CCCCNC(=O)c2ccc3c(c2)C2(OC3=O)c3ccc(O)cc3Oc3cc(O)ccc32)C(=O)NCC(N)=O)NC(=O)[C@H](CC(N)=O)NC(=O)[C@H]([C@@H](C)O)NC1=O ([Mpa]YITNCPK(6FAM)G-NH2; disulfide 1-6),150,25.5,> 10000,1.8
CC[C@H](C)[C@@H]1NC(=O)[C@H](Cc2ccc(O)cc2)NC(=O)[C@@H](O)CSSC[C@@H](C(=O)N2CCC[C@H]2C(=O)N[C@@H](CCCCNC(=O)c2ccc3c(c2)C2(OC3=O)c3ccc(O)cc3Oc3cc(O)ccc32)C(=O)NCC(N)=O)NC(=O)[C@H](CC(N)=O)NC(=O)[C@H]([C@@H](C)O)NC1=O (YITNCPK(6FAM)G-NH2; linker N-5 via X1),53,17.3,> 10000,0.32

# — ChEMBL document CHEMBL1135468 (J Med Chem, 2002)
